In article PMC10099454 (ACS Omega, 2023):

Columns and labels:
MCF-7 = test: MTT cytotoxicity assay; assay type: cell-based; conditions: Homo sapiens, MCF7, 48 h, read-out: IC50 MCF-7
Procedure, shortened: (§1)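 Human cancer (A549, MCF-7) and normal (MCF-10A, THLE2, WISH) lines cultured in RPMI-1640/DMEM with L-glutamine, 10% FBS and 1% penicillin-streptomycin at 37 °C, 5% CO2. […] MTT absorbance read at […]. IC50 taken from concentration-viability curves.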

A549 = test: MTT cytotoxicity assay; assay type: cell-based; conditions: Homo sapiens, A549, 48 h, read-out: IC50 A549
Procedure, shortened: as §1

Topoisomerase II = Topoisomerase II (Homo sapiens, UniProt P11388); test: Topo II inhibition assay; assay type: biochemical
[1] = read-out: IC50 broad anticancer activity; cited from earlier work

Topoisomerase II, sequence (P11388 whole entry): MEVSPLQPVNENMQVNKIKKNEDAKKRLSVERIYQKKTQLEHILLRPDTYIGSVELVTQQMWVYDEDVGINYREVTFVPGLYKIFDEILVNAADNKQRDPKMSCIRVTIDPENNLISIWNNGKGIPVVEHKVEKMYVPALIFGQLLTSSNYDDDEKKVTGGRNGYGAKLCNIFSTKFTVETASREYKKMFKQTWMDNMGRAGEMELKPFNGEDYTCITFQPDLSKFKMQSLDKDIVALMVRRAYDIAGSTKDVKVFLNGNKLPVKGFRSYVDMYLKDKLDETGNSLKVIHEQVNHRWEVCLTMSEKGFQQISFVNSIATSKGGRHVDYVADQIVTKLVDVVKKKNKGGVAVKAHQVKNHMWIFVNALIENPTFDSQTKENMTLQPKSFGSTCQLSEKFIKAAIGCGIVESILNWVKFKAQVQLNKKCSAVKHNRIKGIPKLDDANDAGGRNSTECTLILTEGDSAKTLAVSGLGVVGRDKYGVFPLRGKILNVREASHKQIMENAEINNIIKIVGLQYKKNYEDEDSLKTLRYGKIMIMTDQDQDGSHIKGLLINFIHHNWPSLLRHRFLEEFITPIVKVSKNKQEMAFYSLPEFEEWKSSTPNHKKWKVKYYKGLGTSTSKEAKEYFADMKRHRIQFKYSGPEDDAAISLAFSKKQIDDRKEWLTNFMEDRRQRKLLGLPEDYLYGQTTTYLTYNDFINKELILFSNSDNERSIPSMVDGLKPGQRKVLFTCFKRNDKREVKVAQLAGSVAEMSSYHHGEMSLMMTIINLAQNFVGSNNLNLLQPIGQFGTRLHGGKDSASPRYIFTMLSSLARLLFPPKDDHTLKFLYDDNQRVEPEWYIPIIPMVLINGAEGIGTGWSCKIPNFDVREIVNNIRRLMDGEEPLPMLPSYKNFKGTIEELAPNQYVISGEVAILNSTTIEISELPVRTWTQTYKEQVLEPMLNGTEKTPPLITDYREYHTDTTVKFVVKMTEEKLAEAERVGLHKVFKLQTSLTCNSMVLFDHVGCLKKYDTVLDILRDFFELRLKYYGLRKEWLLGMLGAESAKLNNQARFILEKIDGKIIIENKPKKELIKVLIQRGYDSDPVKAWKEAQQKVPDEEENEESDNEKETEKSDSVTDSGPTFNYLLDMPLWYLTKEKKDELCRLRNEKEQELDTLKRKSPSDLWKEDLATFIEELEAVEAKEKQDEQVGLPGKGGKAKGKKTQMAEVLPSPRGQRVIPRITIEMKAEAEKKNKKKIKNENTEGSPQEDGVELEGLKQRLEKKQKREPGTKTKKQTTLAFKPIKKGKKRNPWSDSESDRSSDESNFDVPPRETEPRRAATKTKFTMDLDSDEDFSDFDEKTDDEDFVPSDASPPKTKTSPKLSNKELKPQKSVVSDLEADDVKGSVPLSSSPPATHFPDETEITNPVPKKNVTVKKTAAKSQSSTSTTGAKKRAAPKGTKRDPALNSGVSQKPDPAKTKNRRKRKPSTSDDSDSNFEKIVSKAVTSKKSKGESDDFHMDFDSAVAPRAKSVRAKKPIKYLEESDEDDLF

Row | IC50 (Topoisomerase II) | Compound | IC50 (MCF-7) | IC50 (A549) | IC50 [1]
1 | 7.6 ± 0.24 µM | CC(=O)OC[C@H]1O[C@@H](N2C(=O)/C(=C/c3ccccc3)SC2=S)[C@H](OC(C)=O)[C@@H](OC(C)=O)[C@@H]1OC(C)=O [Compound 11a, 5-((Z)-Benzylidene)-3-(2′,3′,4′,6′-tetra-O-acetyl-β-D-glucopyranosyl)-2-thioxo-4-thiazolidinone] | 3.7 ± 0.13 µM | 9.8 ± 0.11 µM | –
2 | – | CCN1C(=O)C(=Cc2ccccc2)SC1=S [BTR-1, 5-Benzylidene-3-ethyl rhodanine] | – | – | < 10 µM
